{
  "source": "paper PMC8966662",
  "about": "(RSC Advances, 2022)",
  "key": {"[1]": {"assay": "in vitro bioavailability, dialysis tubing procedure", "format": "in vitro ADME", "details": "sum of pepsin (stage 1) and pancreatin (stage 2) bioavailability", "how_it_was_run": "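Test compound at 1.0 × 10³ μM in DMSO, with porcine pepsin and 2.0 w/v% sodium cholate, sealed in a dialysis bag in 8.5 × 10⁻¹ N HCl, shaking at 37 ± 0.5 °C for 2 h. Porcine pancreatin in NaHCO3, amylase and esterase then added; bag in pH 7.0 phosphate buffer, 37 °C, 4 h. Outer liquid sampled after each stage and quantified by UV-Vis against pH 1.0/7.0 calibration curves as % unchanged compound recovered; triplicate.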"}, "[2]": {"tested_on": "strain TA 98", "details": "cited from earlier work"}, "[3]": {"details": "ref 13 (Grande et al.); cited from earlier work"}, "[4]": {"assay": "2,2-diphenyl-1-picrylhydrazyl", "format": "biochemical", "details": "result in words", "how_it_was_run": "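DPPH· freshly prepared at 50 μM in methanol; test compound stocks in DMSO. Sample mixed with DPPH· solution, kept 30 min in the dark, absorbance read at 517 nm by UV-Vis. %RSA calculated against DMSO vehicle control across a series of sample concentrations. IC50 taken from %RSA plots.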"}},
  "note": "Like-named read-outs stand apart in the source and are kept apart here.",
  "data": [
    {"smiles": "NC(=O)COc1cc(OCC(N)=O)c2c(=O)c(OCC(N)=O)c(-c3ccc(OCC(N)=O)c(OCC(N)=O)c3)oc2c1", "note": "[Compound 1S3, 2,2′,2′′-((2-(3,4-bis(2-amino-2-oxoethoxy)phenyl)-4-oxo-4H-chromene-3,5,7-triyl)tris(oxy))triacetamide]", "values": [
      {"measurement": "total in vitro bioavailability", "setting": "[1]", "value": "20.70 ± 0.29", "unit": "%"},
      {"measurement": "toxicity in mutagenicity study", "setting": "[2]", "value": "nontoxic"}
    ]},
    {"smiles": "O=c1c(O)c(-c2ccc(O)cc2)oc2cc(O)cc(O)c12", "note": "[Compound 4S0, kaempferol, reference compound]", "values": [
      {"measurement": "total in vitro bioavailability", "setting": "[1]", "value": 15.40, "unit": "%"}
    ]},
    {"smiles": "O=c1c(O)c(-c2ccc(O)c(O)c2)oc2cc(O)cc(O)c12", "note": "[Compound 1S0, quercetin]", "values": [
      {"measurement": "total in vitro bioavailability", "setting": "[3]", "value": "10.7 ± 1.3", "unit": "%"}
    ]},
    {"smiles": "NC(=O)COc1ccc2c(=O)c(OCC(N)=O)c(-c3ccc(OCC(N)=O)c(OCC(N)=O)c3)oc2c1", "note": "[Compound 3S3, 2,2′-((4-(3,7-bis(2-amino-2-oxoethoxy)-4-oxo-4H-chromen-2-yl)-1,2-phenylene)bis(oxy))diacetamide]", "values": [
      {"measurement": "total in vitro bioavailability", "setting": "[1]", "value": "34.81 ± 0.85", "unit": "%"}
    ]},
    {"smiles": "O=c1c(O)c(-c2ccc(O)c(O)c2)oc2cc(O)ccc12", "note": "[Compound 3S0, Fisetin, reference compound]", "values": [
      {"measurement": "total in vitro bioavailability", "setting": "[1]", "value": 16.19, "unit": "%"}
    ]},
    {"smiles": "NC(=O)COc1ccc(-c2cc(=O)c3c(OCC(N)=O)cc(OCC(N)=O)cc3o2)cc1", "note": "[Compound 2S3, 2,2′-((2-(4-(2-amino-2-oxoethoxy)phenyl)-4-oxo-4H-chromene-5,7-diyl)bis(oxy))diacetamide]", "values": [
      {"measurement": "total in vitro bioavailability", "setting": "[1]", "value": "22.20 ± 0.82", "unit": "%"},
      {"measurement": "DPPH free radical scavenging activity (%RSA)", "setting": "[4]", "value": "very low"},
      {"measurement": "toxicity in mutagenicity study", "setting": "[2]", "value": "nontoxic"},
      {"measurement": "mutagenic activity", "setting": "[2]; strain TA 98", "value": "did not show any mutagenic activity"}
    ]},
    {"smiles": "NC(=O)COc1cc(OCC(N)=O)c2c(=O)cc(-c3ccc(OCC(N)=O)c(OCC(N)=O)c3)oc2c1", "note": "[Compound 5S3, 2,2′-((4-(5,7-bis(2-amino-2-oxoethoxy)-4-oxo-4H-chromen-2-yl)-1,2-phenylene)bis(oxy))diacetamide]", "values": [
      {"measurement": "total in vitro bioavailability", "setting": "[1]", "value": "34.87 ± 0.87", "unit": "%"}
    ]},
    {"smiles": "O=c1cc(-c2ccc(O)c(O)c2)oc2cc(O)cc(O)c12", "note": "[Compound 5S0, luteolin, reference compound]", "values": [
      {"measurement": "total in vitro bioavailability", "setting": "[1]", "value": 19.29, "unit": "%"}
    ]},
    {"smiles": "NC(=O)COc1ccc(-c2oc3cc(OCC(N)=O)cc(OCC(N)=O)c3c(=O)c2OCC(N)=O)cc1", "note": "[Compound 4S3, 2,2′,2′′-((2-(4-(2-amino-2-oxoethoxy)phenyl)-4-oxo-4H-chromene-3,5,7-triyl)tris(oxy))triacetamide]", "values": [
      {"measurement": "total in vitro bioavailability", "setting": "[1]", "value": "21.34 ± 0.50", "unit": "%"}
    ]},
    {"smiles": "O=c1cc(-c2ccc(O)cc2)oc2cc(O)cc(O)c12", "note": "[Compound 2S0, apigenin, reference compound]", "values": [
      {"measurement": "total in vitro bioavailability", "setting": "[1]", "value": 16.59, "unit": "%"},
      {"measurement": "DPPH free radical scavenging activity (%RSA)", "setting": "[4]", "value": "very low"}
    ]}
  ]
}
